Molecules are shown by their SMILES.

For assay [1], the target named is T1, ATP-citrate synthase (Rattus norvegicus, UniProt P16638).
T1 sequence (P16638 whole entry): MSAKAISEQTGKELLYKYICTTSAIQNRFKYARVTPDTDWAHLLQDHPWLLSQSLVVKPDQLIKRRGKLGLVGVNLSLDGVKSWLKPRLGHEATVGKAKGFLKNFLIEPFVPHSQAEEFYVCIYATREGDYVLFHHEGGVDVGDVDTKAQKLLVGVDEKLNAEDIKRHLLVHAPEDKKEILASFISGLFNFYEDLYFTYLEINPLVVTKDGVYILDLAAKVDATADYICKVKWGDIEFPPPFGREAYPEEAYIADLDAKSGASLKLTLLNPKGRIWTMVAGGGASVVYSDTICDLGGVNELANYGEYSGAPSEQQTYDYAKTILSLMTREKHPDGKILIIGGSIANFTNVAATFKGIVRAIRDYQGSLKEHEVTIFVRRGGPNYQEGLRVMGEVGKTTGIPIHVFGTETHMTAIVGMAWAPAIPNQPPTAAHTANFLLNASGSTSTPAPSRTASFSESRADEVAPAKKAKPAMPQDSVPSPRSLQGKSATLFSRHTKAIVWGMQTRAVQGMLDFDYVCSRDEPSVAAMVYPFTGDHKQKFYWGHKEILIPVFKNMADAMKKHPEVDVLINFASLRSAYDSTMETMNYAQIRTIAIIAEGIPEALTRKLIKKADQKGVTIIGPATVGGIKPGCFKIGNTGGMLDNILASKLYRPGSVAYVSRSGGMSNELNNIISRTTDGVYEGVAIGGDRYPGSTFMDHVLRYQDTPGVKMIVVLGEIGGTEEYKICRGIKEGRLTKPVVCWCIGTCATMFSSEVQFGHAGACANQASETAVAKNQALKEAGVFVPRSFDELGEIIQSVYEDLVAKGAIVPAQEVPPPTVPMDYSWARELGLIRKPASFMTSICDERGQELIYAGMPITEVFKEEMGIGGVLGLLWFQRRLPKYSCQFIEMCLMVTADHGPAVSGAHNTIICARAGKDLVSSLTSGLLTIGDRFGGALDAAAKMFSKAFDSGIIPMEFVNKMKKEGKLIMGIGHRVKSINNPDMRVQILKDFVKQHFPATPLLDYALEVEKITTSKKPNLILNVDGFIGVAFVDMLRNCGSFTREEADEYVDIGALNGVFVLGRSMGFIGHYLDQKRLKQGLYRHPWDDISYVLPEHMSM
The assay can be described thus: Inhibitory activity against rat ATP-citrate lyase activity by the […] dehydrogenase catalyzed reduction of oxaloacetate by NADH. A digest of the protocol: (§1)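 Purified rat ACL or recombinant human ACL was assayed by coupling oxaloacetate formation to malate dehydrogenase reduction with NADH. Buffer: Tris 100 mM pH 8.0, MgCl2 10 mM, KCl 10 mM, DTT 10 mM, plus ATP and NADH. CoA was 200 μM, and citrate was added to 100 μM (its Km) to start the reaction. A340 decrease was followed over 20 min. Ki came from fitting v = Vmax/(2 + [I]/Ki), assuming citrate-competitive inhibition.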

The target in assay [2] is T1, ATP-citrate synthase. The assay can be described thus: Inhibition of recombinant ATP-Citrate Lyase activity as […] dehydrogenase catalyzed reduction of oxaloacetate by NADH. The settings on record: in the assay text read “purified rat ATP-Citrate Lyase” for “recombinant ATP-Citrate Lyase”. The method, boiled down:
as §1

For assay [3], the target named is T2, ATP-citrate synthase (Homo sapiens) (UniProt P53396).
T2 sequence (whole entry): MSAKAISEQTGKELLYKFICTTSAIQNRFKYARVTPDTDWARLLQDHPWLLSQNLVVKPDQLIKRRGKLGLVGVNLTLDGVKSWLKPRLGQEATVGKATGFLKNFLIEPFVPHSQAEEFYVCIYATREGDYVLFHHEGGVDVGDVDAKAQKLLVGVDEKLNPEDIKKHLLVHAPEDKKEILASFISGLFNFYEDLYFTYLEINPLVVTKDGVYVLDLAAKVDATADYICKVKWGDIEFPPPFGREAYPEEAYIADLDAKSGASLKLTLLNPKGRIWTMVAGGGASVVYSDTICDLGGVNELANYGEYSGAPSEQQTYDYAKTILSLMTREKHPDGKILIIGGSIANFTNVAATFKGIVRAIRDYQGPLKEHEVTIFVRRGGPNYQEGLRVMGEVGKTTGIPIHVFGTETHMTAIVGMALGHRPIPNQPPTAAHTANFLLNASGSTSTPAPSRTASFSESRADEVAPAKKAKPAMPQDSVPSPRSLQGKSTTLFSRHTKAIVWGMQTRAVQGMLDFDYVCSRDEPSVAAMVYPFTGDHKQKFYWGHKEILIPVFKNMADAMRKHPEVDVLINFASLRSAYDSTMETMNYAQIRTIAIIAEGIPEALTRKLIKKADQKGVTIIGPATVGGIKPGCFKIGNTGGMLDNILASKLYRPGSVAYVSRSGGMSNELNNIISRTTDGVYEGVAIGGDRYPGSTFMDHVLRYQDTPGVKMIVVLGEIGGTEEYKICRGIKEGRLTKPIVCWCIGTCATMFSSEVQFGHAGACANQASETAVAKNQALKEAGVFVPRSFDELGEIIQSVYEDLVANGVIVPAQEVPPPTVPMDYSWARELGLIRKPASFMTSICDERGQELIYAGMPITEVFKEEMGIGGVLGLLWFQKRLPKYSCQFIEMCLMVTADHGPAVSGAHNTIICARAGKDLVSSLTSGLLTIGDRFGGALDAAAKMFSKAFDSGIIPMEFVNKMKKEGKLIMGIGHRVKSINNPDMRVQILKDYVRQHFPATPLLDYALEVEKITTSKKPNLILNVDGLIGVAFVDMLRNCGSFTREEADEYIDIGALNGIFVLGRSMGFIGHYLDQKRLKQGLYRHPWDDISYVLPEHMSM
The assay can be described thus: (§2) Inhibitory activity against human recombinant ATP-Citrate Lyase activity was measured by the […] dehydrogenase catalyzed reduction of oxaloacetate by NADH. The settings on record: concentration not given here. A digest of the protocol: as §1

Assay [4] deals with T3, ATP-citrate synthase (Homo sapiens, UniProt P53396).
T3 sequence (P53396 whole entry): T2 sequence (whole entry)
The description is as §2. A digest of the protocol: as §1

Assay [5] concerns HepG2. The assay can be described thus: Percent reduction of cholesterol synthesis in human hepatoma cell line HepG2 at 1000 uM concentration. Type of assay: functional. The method, boiled down: (§3)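 HepG2 cells were grown in DMEM with Hepes, bicarbonate, glutamine and 10% FCS to 80–90% confluence, then kept overnight serum-free. Vehicle or compound was added at the stated final concentration for 2.5 h. ³H2O (71 μCi/mmol) was present for the final 90 min. Synthesis rates came from ³H incorporated into cellular cholesterol or fatty acids, relative to vehicle control.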

Assay [6] relates to HepG2. The assay can be described thus: Percent reduction of fatty acid synthesis in human hepatoma cell line HepG2 at 1000 uM concentration. It counts as functional. A digest of the protocol: as §3
The subject of assay [7] is HepG2. The assay can be described thus: Percent control of ATP levels in human hepatoma cell line HepG2 at 10 uM concentration. It counts as functional. A digest of the protocol:
(§4)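 Serum-starved HepG2 cells (grown to 80–90% confluence in DMEM/10% FCS, then overnight without serum) were exposed to vehicle or compound at the stated final concentration for 2.5 h. Cellular ATP was then measured as a toxicity check and expressed as % of vehicle control.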

Assay [8] relates to HepG2. The assay can be described thus: Percent reduction of fatty acid synthesis in human hepatoma cell line HepG2 at 10 uM concentration. Type of assay: functional. Details: scale not given: the % may be the effect or the level left. A digest of the protocol:
as §3

Assay [9] relates to HepG2. The assay can be described thus: Percent reduction of cholesterol synthesis in human hepatoma cell line HepG2 at 10 uM concentration. It counts as functional. Details: scale not given: the % may be the effect or the level left. A digest of the protocol: as §3
For assay [10], the system named is HepG2. The assay can be described thus: Percent control of ATP levels in human hepatoma cell line HepG2 at 1000 uM concentration. Type of assay: functional. The method, boiled down: as §4

As for `O=C(O)CC(O)(CSCCCCCCc1cccc(Cl)c1Cl)C(=O)O` (configuration not stated), the Ki on ATP-citrate synthase [1] is 7.3 µM.
Still for that read-out and setting: under `O=C(O)CCCSCCCCCCc1ccc(Cl)cc1Cl` stands 25 µM; under `O=C(O)CC(O)(CSCCCCCCc1ccc(Cl)c(Cl)c1)C(=O)O` (configuration not stated), 110 µM.
In the case of `NS(=O)(=O)c1ccc(CCCCCCSCC(O)(CC(=O)O)C(=O)O)cc1` (configuration not stated), affinity at ATP-citrate synthase [1] was put at a Ki of 500 µM.
Compound `O=C(O)CC(O)(CSCCCCCCc1ccc(Br)cc1)C(=O)O` (configuration not stated) showed a Ki at ATP-citrate synthase [1] of 31 µM.
Turning to `O=C(O)CC(O)(CSCCCCCCc1ccc2ccccc2c1)C(=O)O` (configuration not stated), the Ki on ATP-citrate synthase [2] turned out to be 93 µM.
Turning to `O=C(O)CC(O)(CSCCCCCCc1cccnc1)C(=O)O` (configuration not stated), the inhibition in assay [3] was determined as 35%.
As for `O=C(O)CC(O)(CSCCCCCCc1c(Cl)cncc1Cl)C(=O)O` (configuration not stated), the Ki on ATP-citrate synthase [4] stood at 121 µM.
In the case of `O=C(O)CC(O)(CSCCCCCCc1c(Cl)cc(Cl)cc1-c1ccccc1)C(=O)O` (configuration not stated), on ATP-citrate synthase [2], the Ki was found to be 10 µM.
The compound `CN(CCCCSCC(O)(CC(=O)O)C(=O)O)S(=O)(=O)c1ccc(Cl)cc1Cl` (configuration not stated) yielded an inhibition constant Ki on ATP-citrate synthase [1] of 178 µM.
As for `COc1ccc(CCCCCCSCC(O)(CC(=O)O)C(=O)O)cc1` (configuration not stated), the Ki on ATP-citrate synthase [2] stood at 280 µM.
Turning to `O=C(O)CC(O)(CSCCCCCCc1ccncc1)C(=O)O` (configuration not stated), the inhibition in [3] turned out to be 20%.
`O=C(O)CC(O)(CSCCCCCc1ccccc1-c1ccccc1)C(=O)O` (configuration not stated) yielded an inhibition constant (Ki) at ATP-citrate synthase [1] of 21 µM.
On the same count and under the same terms, under `O=C(O)CC(O)(CCCCCCCCc1ccc(Cl)cc1Cl)C(=O)O` (configuration not stated) stands 2.9 µM; under `O=C(O)CC(O)(CSCc1ccc(Cl)cc1Cl)C(=O)O` (configuration not stated), 410 µM; under `O=C(O)CC(CSCCCCCCc1ccc(Cl)cc1Cl)C(=O)O` (configuration not stated), 2.6 µM.
In the case of `O=C(O)CC(O)(CSCCc1ccc(Cl)cc1Cl)C(=O)O` (configuration not stated), at ATP-citrate synthase [2], the Ki came to 480 µM.
Consider `O=C(O)CC(O)(CC(=O)CCCCCCc1ccc(Cl)cc1Cl)C(=O)O` (configuration not stated), for which, in the assay on HepG2 [5], the “Cholesterol synthesis (% of vehicle control)” value is reported as 102%. In the assay with HepG2 [6], the “Fatty acid synthesis (% of vehicle control)” value was found to be 102%. The Ki on ATP-citrate synthase [1] was found to be 1.2 µM. For the same compound, the Control in the assay on HepG2 [7] was determined as 102%; with HepG2 [8], 98%; with HepG2 [9] it was 108%; in the assay on HepG2 [10], 107%.
The compound `O=C(O)CC(O)(CSCCCCCCc1c(Cl)cccc1Cl)C(=O)O` (configuration not stated) returned a Ki at ATP-citrate synthase [1] of 76 µM.
As to `O=C(O)CC(O)(CC(=O)CCCCCc1ccc(Cl)cc1Cl)C(=O)O` (configuration not stated), at ATP-citrate synthase [1], the Ki was 25 µM.
`O=C(O)CC(O)(CSCCCC/C=C/c1ccc(Cl)cc1Cl)C(=O)O` (configuration not stated) gave a Ki on ATP-citrate synthase [1] of 33 µM.
For `O=C(O)CC(O)(CSCCCCCOc1ccc(Cl)cc1Cl)C(=O)O` (configuration not stated), the Ki on ATP-citrate synthase [1] is 67 µM.
As for `O=C(O)CC(O)(CSCCCCCc1ccccc1)C(=O)O` (configuration not stated), the Ki at ATP-citrate synthase [1] amounted to 490 µM.
Still for that read-out and setting: the result for `O=C(O)CC(O)(CSCCCCCCc1ccc(-c2ccccc2)cc1)C(=O)O` (configuration not stated) reads 38 µM; that for `O=C(O)CC(O)(CSCCCCCCc1cccc(Cl)c1)C(=O)O` (configuration not stated), 150 µM; that for `O=C(O)CC(O)(CSCCCCCc1ccc(-c2ccccc2)cc1)C(=O)O` (configuration not stated), 226 µM.

The values above are taken from ChEMBL document CHEMBL1129688, “ATP-citrate lyase as a target for hypolipidemic intervention. Design and synthesis of 2-substituted butanedioic acids as novel, potent inhibitors of the enzyme” (J Med Chem, 1996).
